Source: ChEMBL document CHEMBL1131374, “Inhibition of Fc epsilon RI-mediated activation of mast cells by 2,3,4-trihydropyrimidino[2,1-a]isoquinolines” (J Med Chem, 1998)

Legend:
[1] = The cell toxicity on CPII mouse mast cells transfected with TNF-alpha 3' nontranslated sequences reporter gene plasmid; format: cell-based; settings: read-out: TC50 (the source's name)
[2] = The Hexosaminidase release concentration in CPII mouse mastcells transfected with TNF-alpha 3' reporter gene plasmid was measured; format: functional
[3] = (§1) The Inhibitory potency on CPII mouse mastcells transfected with TNF-alpha 3' reporter gene plasmid was measured by reporter gene assay; format: functional
[4] = as §1; format: functional; remark: listed apart in the source
Method in brief: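 Clone 12: CPII cells stably carrying a TNFα promoter–luciferase–TNFα 3′ construct. Cells exposed to compound 1 h, then triggered with (dinitrophenyl)albumin/anti-dinitrophenyl-IgE complex. Luciferase read after 6 h incubation. Screening single dose 10 μM; a hit was over 50% inhibition of induction with under 20% toxicity.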

| IC50 [2] | IC50 [3] | IC50 [4] | SMILES | CC50 [1] |
| --- | --- | --- | --- | --- |
| 4.8 µM | 4.8 µM |  | CC(C)(C)c1ccc(C2=Cc3ccc(NC(=O)Cc4ccccn4)cc3C3=NCCCN23)cc1 | 8.8 µM |
| 0.9 µM | 0.8 µM |  | C1=C(c2ccc(OCc3ccccc3)cc2)N2CCCN=C2c2ccccc21 | 3.5 µM |
| 0.6 µM | 0.3 µM |  | CCCCC1=C(c2ccc(C(C)(C)C)cc2)N2CCCN=C2c2ccccc21 | 2.1 µM |
| > 10 µM |  | > 10 µM | C1=C(Cc2ccccc2)c2ccccc2C2=NCCCN12 | > 10 µM |
| 1.2 µM | 0.8 µM |  | C[Si](C)(C)c1ccc(C2=C(Cc3ccccc3)c3ccccc3C3=NCCCN32)cc1 | 5.5 µM |
| 4.1 µM | > 10 µM |  | C1=C(/C=C/c2ccccc2)N2CCCN=C2c2ccccc21 | > 10 µM |
| 2.1 µM | 1.7 µM |  | CC(C)(C)c1ccc(C2=Cc3ccc(NC(=O)NC4CCCCC4)cc3C3=NCCCN23)cc1 | 4.8 µM |
| 0.9 µM | 0.6 µM |  | c1ccc(CCc2ccc(C3=C(Cc4ccccc4)c4ccccc4C4=NCCCN43)cc2)cc1 | 2.2 µM |
| > 25 µM |  | 9 µM | Clc1ccc(OCC2=Cc3ccccc3C3=NCCCN23)cc1 | > 10 µM |
| > 25 µM |  | > 10 µM | CC1=Cc2ccccc2C2=NCCCN12 | > 10 µM |
| > 25 µM |  | > 10 µM | COc1cc(C2=Cc3ccccc3C3=NCCCN23)cc(OC)c1OC | > 10 µM |

Continued, molecule first:

| SMILES | IC50 [2] | IC50 [3] | IC50 [4] | CC50 [1] |
| --- | --- | --- | --- | --- |
| CC(C)(C)c1ccc(C2=Cc3ccc(N(Cc4ccccc4)Cc4ccccc4)cc3C3=NCCCN23)cc1 | 0.6 µM | 0.6 µM |  | 2.6 µM |
| CC(C)(C)c1ccc(C2=Cc3ccccc3C3=NCCCN23)cc1 | 0.7 µM | 0.9 µM |  | 5.7 µM |
| CC(C)(C)c1ccc(C2=C(Cc3ccccc3)c3ccccc3C3=NCCCN32)cc1 | 2.9 µM | 2 µM |  | 5 µM |
| CC(C)(C)c1ccc(C2=Cc3ccc(N/C(S)=N/C4CCCCC4)cc3C3=NCCCN23)cc1 | 3.3 µM | 2.6 µM |  | 9.9 µM |
| CCOc1ccc(CC2=C(CCCc3cccc4ccccc34)N3CCCN=C3c3ccccc32)cc1 | 3.5 µM | 1.5 µM |  | 5.5 µM |
| N[C@@H](Cc1ccccc1)C1=Cc2ccccc2C2=NCCCN12 | > 25 µM | > 10 µM |  | > 25 µM |
| C1=C(c2ccccc2)N2CCCN=C2c2ccccc21 | 12 µM |  | > 10 µM | > 10 µM |
| CC(C)(C)c1ccc(C2=Cc3ccc(NC(=O)Nc4ccc(Cl)cc4Cl)cc3C3=NCCCN23)cc1 | 17 µM | 3.3 µM |  | 5.8 µM |
| CCCCCCC1=Cc2ccccc2C2=NCCCN12 | 4.5 µM |  | > 10 µM | > 10 µM |
| C1=C(c2ccc(CCc3ccccc3)cc2)N2CCCN=C2c2ccccc21 | 0.5 µM |  | 0.7 µM | 2.1 µM |
| CCOc1ccc(CC2=C(c3ccc(CCc4ccccc4)cc3)N3CCCN=C3c3ccccc32)cc1 | 2.6 µM | 0.9 µM |  | 9 µM |
| CCCCC1=C(c2ccc(CCc3ccccc3)cc2)N2CCCN=C2c2ccccc21 | 0.3 µM | 0.2 µM |  | 2.7 µM |
| Clc1ccc(C2=Cc3ccccc3C3=NCCCN23)cc1 | 5.5 µM |  | > 10 µM | > 10 µM |
| CN(C)CCC1=C(c2ccc(C(C)(C)C)cc2)N2CCCN=C2c2ccccc21 | > 10 µM | > 10 µM |  | > 10 µM |
| CC(C)(C)c1ccc(C2=Cc3ccc(N)cc3C3=NCCCN23)cc1 | 3 µM | 1.7 µM |  | 7.8 µM |
| C[Si](C)(C)c1ccc(C2=Cc3ccccc3C3=NCCCN23)cc1 | 0.5 µM |  | 0.8 µM | 3.2 µM |
| C1=C(c2ccc(-c3ccccc3)cc2)N2CCCN=C2c2ccccc21 | 1.7 µM |  | 1.5 µM | 3.9 µM |
